Experimental data from ChEMBL document CHEMBL4725393, “Prodrug Strategies to Improve the Solubility of the HCV NS5A Inhibitor Pibrentasvir (ABT-530)” (J Med Chem, 2020).
Converted amounts (≈) assume the structure as drawn.

Tests used:
[1] = Cmax in CD1 mouse assessed as pibrentasvir1 level at 6 mg/kg, po measured up to 24 hrs; type: ADME, organism-based; design: route oral, dose 6 mg/kg, time <=24; conditions: in vivo
Outline: (§1)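 CD-1 mice with free access to food and water received an oral gavage of prodrug or PIB at 10 mL/kg in 0.2% HPMC. The dose was adjusted for prodrug MW to equal 6 mg/kg PIB. K2EDTA blood was drawn at 0.25, 0.5, 1, 3, 6, 9, 12 and 24 h. Plasma was spun at 3200 x g for 5 min at ~4°C and stored below -15°C. PIB and prodrug were measured; AUC in ng·h/mL, Cmax in ng/mL.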

[2] = Equilibrium solubility of compound at pH 7.4 incubated for 24 to 48 hrs by HPLC analysis; type: physicochemical; conditions: buffer, time 24-48 hrs
Outline: (§2)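 For equilibrium solubility, excess solid was added to 3–4 mL of medium, in triplicate. Suspension pH was read after equilibration. Solids were removed by centrifugation at 4000 rpm at 25 °C, and the supernatant was passed through a 0.45 µm filter, discarding the first 2 mL. The filtrate was quantified by HPLC against standard curves.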

[3] = Solubility in FeSSIF at pH 5; type: physicochemical; outline: as §2
[4] = Equilibrium solubility of compound at pH 1 incubated for 24 to 48 hrs by HPLC analysis; type: physicochemical; conditions: buffer, time 24-48 hrs; outline: as §2
[5] = Stability of compound at pH 1 assessed as prodrug remaining level at 125 ug/ml incubated for 24 hrs by HPLC analysis; type: physicochemical; conditions: buffer, pH 1, 24 h, at 125 µg/mL
Outline: (§3)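 A DMSO stock of about 1.25 mg/mL was diluted into 0.1 N HCl (pH 1) or 50 mM phosphate buffer (pH 7.4), giving final concentrations of ~125 µg/mL prodrug and 10% DMSO. The solution was filtered and held at 37 °C in the HPLC autosampler, with injections at several times over 24 h. Percent remaining was calculated from prodrug peak area relative to t0.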

[6] = Stability of compound at pH 7.4 assessed as prodrug remaining level at 125 ug/ml incubated for 24 hrs by HPLC analysis; type: physicochemical; conditions: buffer, pH 7.4, 24 h, at 125 µg/mL; outline: as §3
[7] = AUC in CD1 mouse assessed as pibrentasvir1 level at 6 mg/kg, po measured up to 24 hrs; type: ADME, organism-based; design: route oral, dose 6 mg/kg, time <=24; conditions: in vivo; outline: as §1
[8] = Cmax in beagle dog assessed as pibrentasvir1 level at 40 mg, po measured up to 24 hrs; type: ADME, organism-based, Canis lupus familiaris; design: route oral, dose 40 mg, time <=24; conditions: in vivo
Outline: (§4)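 The dose equalled 40 mg PIB after adjustment for prodrug MW. Food was returned at 12 h. K2EDTA plasma was sampled at 0.25–24 h. Cmax is in ng/mL and AUC in ng·h/mL.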

[9] = AUC in beagle dog assessed as pibrentasvir1 level at 40 mg, po measured up to 24 hrs; type: ADME, organism-based, Canis lupus familiaris; design: route oral, dose 40 mg, time <=24; conditions: in vivo; outline: as §4
[10] = Cmax in CD1 mouse assessed as pibrentasvir1 level at 3 mg/kg, po measured up to 24 hrs; type: ADME, organism-based; design: route oral, dose 3 mg/kg, time <=24; conditions: in vivo
Outline: (§5)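 CD-1 mice, fed ad libitum, were dosed orally at a prodrug-MW-adjusted dose equal to 3 mg/kg PIB, as a solution or suspension. Serial K2EDTA blood samples were taken from 0.25 to 24 h. Plasma was separated by centrifugation and kept frozen. PIB and prodrug levels were reported as Cmax (ng/mL) and AUC (ng·h/mL).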

[11] = AUC in CD1 mouse assessed as pibrentasvir1 level at 3 mg/kg, po measured up to 24 hrs; type: ADME, organism-based; design: route oral, dose 3 mg/kg, time <=24; conditions: in vivo; outline: as §5

SMILES	Cmax [1]	solubility thermodynamic [2]	solubility [3]	solubility thermodynamic [4]	Stabilty [5]	Stabilty [6]	AUC [7]	Cmax [8]	AUC [9]	Cmax [10]	AUC [11]
COC(=O)N[C@H](C(=O)N1CCC[C@H]1c1nc2cc(F)c([C@H]3CC[C@H](c4cc5nc([C@@H]6CCCN6C(=O)[C@@H](NC(=O)OC)[C@@H](C)OC)n(COC(=O)Cc6ccccc6OP(=O)(O)O)c5cc4F)N3c3cc(F)c(N4CCC(c5ccc(F)cc5)CC4)c(F)c3)cc2[nH]1)[C@@H](C)OC	584 ng/mL	< 0.2 µg/mL	> 1000 µg/mL	2 µg/mL (≈ 1.47 µM)	15%	28%	9560 ng·h/mL	288 ng/mL	2940 ng·h/mL	–	–
COC(=O)N[C@H](C(=O)N1CCC[C@H]1c1nc2cc(F)c([C@H]3CC[C@H](c4cc5c(cc4F)nc([C@@H]4CCCN4C(=O)[C@@H](NC(=O)OC)[C@@H](C)OC)n5COC(=O)c4cccc(OP(=O)(O)O)c4)N3c3cc(F)c(N4CCC(c5ccc(F)cc5)CC4)c(F)c3)cc2[nH]1)[C@@H](C)OC	46 ng/mL	> 1000 µg/mL	–	> 1000 µg/mL	91%	100%	819 ng·h/mL	–	–	–	–
COC(=O)N[C@H](C(=O)N1CCC[C@H]1c1nc2cc(F)c([C@H]3CC[C@H](c4cc5nc([C@@H]6CCCN6C(=O)[C@@H](NC(=O)OC)[C@@H](C)OC)n(COC(=O)N(C)c6ncccc6COP(=O)(O)O)c5cc4F)N3c3cc(F)c(N4CCC(c5ccc(F)cc5)CC4)c(F)c3)cc2[nH]1)[C@@H](C)OC	380 ng/mL	> 1000 µg/mL	> 1000 µg/mL	> 1000 µg/mL	92%	92%	6490 ng·h/mL	297 ng/mL	3020 ng·h/mL	–	–

Second part, the compound after the results:

Cmax [1]	solubility thermodynamic [2]	solubility [3]	solubility thermodynamic [4]	Stabilty [5]	Stabilty [6]	AUC [7]	Cmax [8]	AUC [9]	Cmax [10]	AUC [11]	SMILES
784 ng/mL	874 µg/mL (≈ 668 µM)	> 1000 µg/mL	609 µg/mL (≈ 465 µM)	76%	80%	12600 ng·h/mL	–	–	–	–	COC(=O)N[C@H](C(=O)N1CCC[C@H]1c1nc2cc(F)c([C@H]3CC[C@H](c4cc5c(cc4F)nc([C@@H]4CCCN4C(=O)[C@@H](NC(=O)OC)[C@@H](C)OC)n5COC(=O)CCCOP(=O)(O)O)N3c3cc(F)c(N4CCC(c5ccc(F)cc5)CC4)c(F)c3)cc2[nH]1)[C@@H](C)OC
–	> 1000 µg/mL	–	> 1000 µg/mL	–	–	–	275 ng/mL	2580 ng·h/mL	28 ng/mL	477 ng·h/mL	COC(=O)N[C@H](C(=O)N1CCC[C@H]1c1nc2cc([C@H]3CC[C@H](c4cc5c(cc4F)nc([C@@H]4CCCN4C(=O)[C@@H](NC(=O)OC)[C@@H](C)OC)n5COP(=O)(O)O)N3c3cc(F)c(N4CCC(c5ccc(F)cc5)CC4)c(F)c3)c(F)cc2n1COP(=O)(O)O)[C@@H](C)OC
–	> 1000 µg/mL	–	567 µg/mL (≈ 425 µM)	–	–	–	66 ng/mL	611 ng·h/mL	20 ng/mL	353 ng·h/mL	COC(=O)N[C@H](C(=O)N1CCC[C@H]1c1nc2cc(F)c([C@H]3CC[C@H](c4cc5c(cc4F)nc([C@@H]4CCCN4C(=O)[C@@H](NC(=O)OC)[C@@H](C)OC)n5COP(=O)(O)O)N3c3cc(F)c(N4CCC(c5ccc(F)cc5)CC4)c(F)c3)cc2n1COP(=O)(O)O)[C@@H](C)OC
336 ng/mL	49 µg/mL (≈ 37.4 µM)	> 1000 µg/mL	146 µg/mL (≈ 112 µM)	82%	76%	5570 ng·h/mL	462 ng/mL	4510 ng·h/mL	–	–	COC(=O)N[C@H](C(=O)N1CCC[C@H]1c1nc2cc(F)c([C@H]3CC[C@H](c4cc5nc([C@@H]6CCCN6C(=O)[C@@H](NC(=O)OC)[C@@H](C)OC)n(COC(=O)CCCOP(=O)(O)O)c5cc4F)N3c3cc(F)c(N4CCC(c5ccc(F)cc5)CC4)c(F)c3)cc2[nH]1)[C@@H](C)OC
